From ChEMBL document CHEMBL1126276, “Synthesis and antimalarial properties of 1-imino derivatives of 7-chloro-3-substituted-3,4-dihydro-1,9(2H,10H)-acridinediones and related structures” (J Med Chem, 1992)

How the values were obtained:
Format in all cases: functional
[1] = system: Plasmodium berghei; test: Antimalarial activity in Plasmodium berghei infected mice (Mus musculus) after 20 mg/kg subcutaneous dose
Procedure, shortened: (§1)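 […] in mice infected with a normal drug-sensitive P. berghei strain. Compound dissolved or suspended in sesame or peanut oil, given as a single subcutaneous dose 72 h postinfection.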

[2] = system: Plasmodium berghei; test: Antimalarial activity in Plasmodium berghei infected mice (Mus musculus) after 40 mg/kg subcutaneous dose; procedure, shortened: as §1
[3] = system: Plasmodium berghei; test: Antimalarial activity Plasmodium berghei infected mice (Mus musculus) after 640 mg/kg subcutaneous dose; procedure, shortened: as §1
[4] = system: Plasmodium berghei; test: Antimalarial activity in Plasmodium berghei infected mice (Mus musculus) after 160 mg/kg subcutaneous dose; procedure, shortened: as §1
[5] = system: Plasmodium berghei; test: Antimalarial activity in Plasmodium berghei infected mice (Mus musculus) after subcutaneous 160 mg/kg dose
Procedure, shortened: (§2)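 Normal drug-sensitive P. berghei strain in mice. Compound dissolved or suspended in sesame or peanut oil, given parenterally as a single subcutaneous dose 72 h postinfection.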

[6] = system: Plasmodium berghei; test: Antimalarial activity in Plasmodium berghei infected mice (Mus musculus) after 80 mg/kg subcutaneous dose; procedure, shortened: as §1
[7] = system: Plasmodium berghei; test: Antimalarial activity in Plasmodium berghei infected mice (Mus musculus) after subcutaneous 640 mg/kg dose; procedure, shortened: as §2
[8] = system: Plasmodium berghei; test: Antimalarial activity in Plasmodium berghei infected mice (Mus musculus) after subcutaneous 320 mg/kg dose; procedure, shortened: as §2

| Structure (SMILES) | Delta mean survival time [1] | Delta mean survival time [2] | Delta mean survival time [3] | Delta mean survival time [4] | No. of cured mice [5] | Delta mean survival time [6] | No. of cured mice [7] | No. of cured mice [8] |
| --- | --- | --- | --- | --- | --- | --- | --- | --- |
| O=C1CC(c2ccccc2Cl)Cc2nc3ccc(Cl)cc3c(O)c21 (stereo unspecified) | 1.5 | 2.7 | 9.6 | 0.4 | 1 | 5.5 | 1 | – |
| CCN(CC)CC(C)(C)C/N=C1\CC(c2cc(OC)c(OC)c(OC)c2)Cc2c1c(=O)c1cc(Cl)ccc1n2O (stereo unspecified) | – | 0.5 | 4.7 | 0.7 | – | – | – | – |
| Cn1c2c(c(=O)c3cc(Cl)ccc31)C(=O)CC(c1ccc(Cl)c(Cl)c1)C2 (stereo unspecified) | – | 0 | 0.2 | 0.6 | – | – | – | – |
| O=C1c2c(nc3ccc(Cl)cc3c2O)CC(c2ccc(Cl)c(Cl)c2)C1c1ccccc1 (stereo unspecified) | – | 0 | 1.4 | 0.4 | – | – | – | – |
| CC(C)C1CC(=O)c2c(n(C)c3ccccc3c2=O)C1 (stereo unspecified) | – | -0.2 | 0.5 | 0.2 | – | – | – | – |
| CN(C)CCC/N=C1\CC(c2ccc(C(F)(F)F)cc2)Cc2nc3c(Br)cc(Br)cc3c(O)c21 (stereo unspecified) | – | 0.2 | 0.4 | 0.2 | – | – | – | – |
| O=C1c2c(nc3ccc(Cl)cc3c2O)CCC1c1ccccc1 (stereo unspecified) | – | 0.2 | 0 | 0 | – | 0 | – | – |
| CSc1ccc(C2CC(=O)c3c(nc4ccc(Cl)cc4c3O)C2)cc1 (stereo unspecified) | – | 4.4 | 12.4 | 8.6 | – | – | – | – |
| Cc1ccc(C2CC(=O)c3c(nc4ccc(Cl)cc4c3O)C2)cc1 (stereo unspecified) | – | 3.9 | 11.7 | 8.7 | 2 | – | 2 | – |
| O=C1CC(c2ccc(C3CCCCC3)cc2)Cc2nc3ccc(Cl)cc3c(O)c21 (stereo unspecified) | – | 0.2 | 1.6 | 0.2 | – | – | – | – |
| CCCCCCn1c2c(c(=O)c3cc(Cl)ccc31)C(=O)CC(c1ccc(C(F)(F)F)cc1)C2 (stereo unspecified) | – | 0.1 | 0.1 | 0 | – | – | – | – |
| O=C1CC(c2ccncc2)Cc2nc3ccc(Cl)cc3c(O)c21 (stereo unspecified) | – | 0.2 | 2.2 | 0.8 | – | – | – | – |
| O=C1CC(c2ccccc2C(F)(F)F)Cc2c1c(=O)c1cc(Cl)ccc1n2O (stereo unspecified) | 0.6 | 2.7 | 8.3 | 4.5 | – | – | – | – |
| CCC1C(=O)c2c(nc3ccc(Cl)cc3c2O)CC1c1ccc(C(F)(F)F)cc1 (stereo unspecified) | – | 0.6 | 1.6 | 1.2 | – | – | – | – |
| O=C1CC2(CCCCC2)Cc2nc3ccc(Cl)cc3c(O)c21 | – | 0.6 | 0.2 | 0 | – | – | – | – |
| O=C1CC(c2ccncc2)Cc2c1c(=O)c1cc(Cl)ccc1n2O (stereo unspecified) | – | 0 | 2 | 0.2 | – | – | – | – |
| O=C1CC(c2ccc([N+](=O)[O-])cc2)Cc2nc3ccc(Cl)cc3c(O)c21 (stereo unspecified) | – | 0.8 | 13.3 | 4.6 | – | – | 2 | – |
| O=C1CC(c2ccc(C(F)(F)F)cc2)Cc2nc3ccc([N+](=O)[O-])cc3c(O)c21 (stereo unspecified) | 0.7 | 4.1 | 6.9 | 2.8 | – | – | 1 | – |
| O=C1CC(c2ccc(C(F)(F)F)cc2)Cc2nc3c(Cl)cc(Cl)cc3c(O)c21 (stereo unspecified) | – | -0.2 | 0 | 0.4 | – | – | – | – |

| Structure (SMILES) | Delta mean survival time [1] | Delta mean survival time [2] | Delta mean survival time [3] | Delta mean survival time [4] | No. of cured mice [5] | Delta mean survival time [6] | No. of cured mice [7] | No. of cured mice [8] |
| --- | --- | --- | --- | --- | --- | --- | --- | --- |
| O=C1CC(c2ccc(C3CCCCC3)cc2)Cc2c1c(=O)c1cc(Cl)ccc1n2O (stereo unspecified) | – | 0.9 | 4.1 | 1.3 | – | – | – | – |
| COc1cc(C2C/C(=N\CCCN3CCCC3)c3c(n(O)c4ccc(Cl)cc4c3=O)C2)cc(OC)c1OC (stereo unspecified) | – | 0.2 | 6.4 | 0.6 | – | – | – | – |
| COc1ccc(C2C/C(=N\CCCN(C)C)c3c(nc4ccc(Cl)cc4c3O)C2)cc1 (stereo unspecified) | – | 0.5 | 11.2 | 4.5 | – | – | 1 | – |
| O=C1CC(c2ccc(C(F)(F)F)cc2)Cc2nc3ccc(C(F)(F)F)cc3c(O)c21 (stereo unspecified) | – | 0.1 | -0.1 | 0.1 | – | – | – | – |
| O=C1CC(c2ccc(C(F)(F)F)cc2)Cc2nc3ccc(I)cc3c(O)c21 (stereo unspecified) | – | 0.2 | 0.4 | 0.4 | – | – | – | – |
| O=C1CC(c2ccc(Cl)cc2Cl)Cc2nc3cc(Cl)ccc3c(O)c21 (stereo unspecified) | – | -0.1 | 1.3 | 0.1 | – | – | – | – |
| O=C1CC(c2ccc(C(F)(F)F)cc2)Cc2nc3cc(Cl)ccc3c(O)c21 (stereo unspecified) | – | -0.4 | 0.4 | 0.2 | – | – | – | – |
| O=C1CC(c2ccc(C(F)(F)F)cc2)Cc2nc3c(Br)cc(Br)cc3c(O)c21 (stereo unspecified) | – | 0.6 | 0 | 0.2 | – | – | – | – |
| Cc1ccc(C2CC(=O)c3c(n(O)c4ccc(Cl)cc4c3=O)C2)cc1 (stereo unspecified) | 0.8 | 0.6 | 6.9 | 3.1 | – | 2.8 | – | – |
| O=C1CC(c2ccccc2C(F)(F)F)Cc2nc3ccc(Cl)cc3c(O)c21 (stereo unspecified) | – | 0.7 | 8.3 | 8.5 | – | – | – | – |
| COc1ccccc1C1C/C(=N\CCCN(C)C)c2c(nc3ccc(Cl)cc3c2O)C1 (stereo unspecified) | – | 1.7 | 6.4 | 6.7 | – | – | 2 | – |
| CCc1ccc2nc3c(c(O)c2c1)C(=O)CC(c1ccc(C(F)(F)F)cc1)C3 (stereo unspecified) | – | 0 | 0.2 | 0.4 | – | – | – | – |
| COc1ccc(C2CC(=O)c3c(nc4ccc(Cl)cc4c3O)C2)cc1 (stereo unspecified) | – | -0.1 | -0.1 | 0.1 | – | – | – | – |
| CCCCn1c2c(c(=O)c3cc(Cl)ccc31)C(=O)CC(c1ccc(C(F)(F)F)cc1)C2 (stereo unspecified) | – | -0.2 | 0.4 | -0.2 | – | – | – | – |
| CN(C)CCC/N=C1\CC(C)(C)Cc2c1c(=O)c1cc(Cl)ccc1n2O | – | 0.2 | 2.8 | 0.4 | – | – | – | – |
| CCN(CC)CCC/N=C1\CC(c2cc(OC)c(OC)c(OC)c2)Cc2c1c(=O)c1cc(Cl)ccc1n2O (stereo unspecified) | – | 0.4 | 6.1 | 0.7 | – | – | – | – |
| O=c1c2c(n(O)c3ccc(Cl)cc13)CC(c1cccc(C(F)(F)F)c1)C/C2=N\CCCN1CCCC1 (stereo unspecified) | – | 6.2 | 25.6 | 9.6 | 3 | 6 | 4 | 5 |
| O=C1CC2(CCCCC2)Cc2c1c(=O)c1cc(Cl)ccc1n2O | – | 0 | 0 | 0.2 | – | – | – | – |
| O=C1CC(c2ccccc2Cl)Cc2c1c(=O)c1cc(Cl)ccc1n2O (stereo unspecified) | 1.7 | 4.6 | 9 | 4.5 | 1 | – | 4 | – |
